ChEMBL document CHEMBL4428055 (J Med Chem, 2016)
The source made the active and inactive calls. The calls are words filed in the database; no cut-off is given here.

What was measured:
[1] = target: T1, Aldo-keto reductase family 1 member C2 (Homo sapiens, UniProt P52895); assay: Inhibition of human recombinant AKR1C2 using S-tetralol as substrate assessed as reduction in NADP+-dependent S-tetralol oxidation preincubated for 10 mins followed by protein addition by fluorometric assay
T1 sequence (P52895 whole entry): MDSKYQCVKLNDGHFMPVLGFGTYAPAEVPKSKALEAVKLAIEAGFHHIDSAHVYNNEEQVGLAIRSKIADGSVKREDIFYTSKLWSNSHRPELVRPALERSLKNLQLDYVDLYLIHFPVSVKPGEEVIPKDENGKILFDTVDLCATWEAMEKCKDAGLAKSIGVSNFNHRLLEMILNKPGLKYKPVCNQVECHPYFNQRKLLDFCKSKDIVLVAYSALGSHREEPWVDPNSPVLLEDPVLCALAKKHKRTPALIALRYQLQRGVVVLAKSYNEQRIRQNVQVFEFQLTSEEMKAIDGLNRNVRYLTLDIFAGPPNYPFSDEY

[2] = target: T2, Prostaglandin G/H synthase 2 (Homo sapiens, UniProt P35354); assay: Inhibition of COX2 (unknown origin) using arachidonic acid as substrate assessed as […] by measuring TMPD oxidation preincubated for 5 mins followed by substrate/TMPD addition measured for 5 mins by colorimetric assay
T2 sequence (P35354 whole entry): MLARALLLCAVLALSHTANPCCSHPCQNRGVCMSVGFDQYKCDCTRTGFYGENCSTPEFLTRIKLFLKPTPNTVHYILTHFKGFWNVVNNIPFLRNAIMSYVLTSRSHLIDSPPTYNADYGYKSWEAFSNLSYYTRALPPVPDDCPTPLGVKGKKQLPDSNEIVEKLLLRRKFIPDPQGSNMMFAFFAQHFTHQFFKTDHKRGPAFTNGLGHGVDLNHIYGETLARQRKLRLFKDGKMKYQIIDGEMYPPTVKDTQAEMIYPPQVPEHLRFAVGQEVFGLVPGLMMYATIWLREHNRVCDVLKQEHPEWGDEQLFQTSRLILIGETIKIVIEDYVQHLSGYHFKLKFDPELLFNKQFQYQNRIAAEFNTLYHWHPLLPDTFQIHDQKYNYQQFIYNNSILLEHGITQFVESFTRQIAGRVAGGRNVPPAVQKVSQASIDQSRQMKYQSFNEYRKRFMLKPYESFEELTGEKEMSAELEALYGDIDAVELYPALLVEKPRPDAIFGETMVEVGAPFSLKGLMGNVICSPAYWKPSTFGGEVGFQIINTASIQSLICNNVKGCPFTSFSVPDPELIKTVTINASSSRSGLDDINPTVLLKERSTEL

[3] = target: T3, Prostaglandin G/H synthase 1 (Ovis aries) (UniProt P05979); settings: 100 uM
T3 sequence (whole entry): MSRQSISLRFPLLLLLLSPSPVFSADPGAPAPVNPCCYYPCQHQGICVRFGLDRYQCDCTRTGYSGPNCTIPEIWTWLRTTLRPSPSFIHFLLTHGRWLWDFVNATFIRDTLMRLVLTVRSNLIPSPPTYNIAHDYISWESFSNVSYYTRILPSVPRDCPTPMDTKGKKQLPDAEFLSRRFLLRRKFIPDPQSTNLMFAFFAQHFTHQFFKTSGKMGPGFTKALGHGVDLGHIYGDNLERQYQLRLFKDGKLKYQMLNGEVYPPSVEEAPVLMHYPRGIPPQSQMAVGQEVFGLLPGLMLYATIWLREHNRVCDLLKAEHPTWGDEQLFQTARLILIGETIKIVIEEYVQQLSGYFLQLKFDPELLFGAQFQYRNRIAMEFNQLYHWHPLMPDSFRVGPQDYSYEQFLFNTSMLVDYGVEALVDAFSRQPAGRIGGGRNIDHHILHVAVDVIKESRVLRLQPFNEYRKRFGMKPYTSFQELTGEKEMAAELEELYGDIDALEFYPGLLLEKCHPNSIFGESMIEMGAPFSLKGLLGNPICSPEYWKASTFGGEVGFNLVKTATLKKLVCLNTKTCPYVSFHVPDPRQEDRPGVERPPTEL

[4] = target: T4, Aldo-keto reductase family 1 member C3 (Homo sapiens, UniProt P42330); assay: Inhibition of human recombinant AKR1C3 using S-tetralol as substrate assessed as reduction in NADP+-dependent S-tetralol oxidation preincubated for 10 mins followed by protein addition by fluorometric assay
T4 sequence (P42330 whole entry): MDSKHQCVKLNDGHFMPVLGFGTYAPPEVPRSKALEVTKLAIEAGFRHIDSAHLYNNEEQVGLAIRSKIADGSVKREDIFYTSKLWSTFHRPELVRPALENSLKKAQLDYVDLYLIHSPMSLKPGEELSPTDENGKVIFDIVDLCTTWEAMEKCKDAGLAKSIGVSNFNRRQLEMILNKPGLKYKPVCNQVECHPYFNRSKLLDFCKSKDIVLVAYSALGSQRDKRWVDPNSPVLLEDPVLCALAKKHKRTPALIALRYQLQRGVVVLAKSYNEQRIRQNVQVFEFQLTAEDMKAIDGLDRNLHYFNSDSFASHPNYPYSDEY

[5] = target: T5, Prostaglandin G/H synthase 1 (Ovis aries, UniProt P05979); assay: Inhibition of COX1 in ram seminal vesicles using arachidonic acid as substrate assessed as reduction in […] by measuring TMPD oxidation preincubated for 5 mins followed by substrate/TMPD addition measured for 5 mins by colorimetric assay
T5 sequence (P05979 whole entry): T3 sequence (whole entry)

[6] = target: T6, Androgen receptor (Homo sapiens) (UniProt P10275); assay: Effect on 5alpha-DHT-induced activation of AR (unknown origin) expressed in human HeLa13 cells at 10 uM incubated for 20 hrs by luciferase reporter gene assay; type: cell-based
T6 sequence (whole entry): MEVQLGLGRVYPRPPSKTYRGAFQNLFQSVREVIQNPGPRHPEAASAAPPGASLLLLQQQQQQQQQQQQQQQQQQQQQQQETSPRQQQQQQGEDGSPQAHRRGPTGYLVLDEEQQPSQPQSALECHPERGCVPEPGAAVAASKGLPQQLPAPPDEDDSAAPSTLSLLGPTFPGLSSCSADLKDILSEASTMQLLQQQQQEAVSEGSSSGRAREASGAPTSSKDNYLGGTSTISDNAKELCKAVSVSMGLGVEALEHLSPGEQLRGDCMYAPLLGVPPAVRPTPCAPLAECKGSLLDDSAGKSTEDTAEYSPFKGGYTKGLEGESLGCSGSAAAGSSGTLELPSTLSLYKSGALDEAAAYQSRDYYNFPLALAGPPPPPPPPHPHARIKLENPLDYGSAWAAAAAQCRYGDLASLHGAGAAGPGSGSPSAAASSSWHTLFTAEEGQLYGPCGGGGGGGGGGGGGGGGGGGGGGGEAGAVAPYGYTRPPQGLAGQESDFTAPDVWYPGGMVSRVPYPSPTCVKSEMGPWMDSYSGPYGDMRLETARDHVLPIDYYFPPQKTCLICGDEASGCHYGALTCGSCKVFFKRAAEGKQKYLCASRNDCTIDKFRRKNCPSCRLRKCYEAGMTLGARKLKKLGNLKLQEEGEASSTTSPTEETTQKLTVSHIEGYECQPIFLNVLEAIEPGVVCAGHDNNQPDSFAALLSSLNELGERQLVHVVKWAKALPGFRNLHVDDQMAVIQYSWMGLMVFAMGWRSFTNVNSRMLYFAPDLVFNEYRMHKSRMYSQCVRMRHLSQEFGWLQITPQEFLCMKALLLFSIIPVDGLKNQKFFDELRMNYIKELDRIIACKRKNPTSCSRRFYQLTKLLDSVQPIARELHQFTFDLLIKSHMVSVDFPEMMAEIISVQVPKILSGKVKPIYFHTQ
Outline: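 HeLa13 cells stably carrying AR and an androgen-response-element luciferase reporter were grown 48 h in phenol-red-free medium with 5% charcoal-stripped FBS. They were plated for 6–7 h, then given fresh medium with 5α-DHT (1 nM in methods; increasing concentrations also tested) plus inhibitor. Luciferase was read after 20 h, as fold induction over untreated cells.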

[7] = target: T7, Prostaglandin G/H synthase 2 (Homo sapiens) (UniProt P35354); assay: Inhibition of COX2 (unknown origin) using arachidonic acid as substrate assessed as reduction in […] by measuring TMPD oxidation at 10 uM preincubated for 5 mins followed by substrate/TMPD addition measured for 5 mins by colorimetric assay
T7 sequence (whole entry): T2 sequence (P35354 whole entry)

Row | SMILES | IC50 [1] [µM] | IC50 [4] [µM] | also measured
1 | COc1ccc2cc([C@@H](C)C(=O)O)ccc2c1 | 2.75 | – | IC50 ([2]; read-out: IC50): > 25 µM; inhibition [3]: < 20%
2 | COc1ccc2cc([C@H](C)C(=O)O)ccc2c1 [NAPROXEN] | – | – | IC50 ([2]; read-out: IC50): 0.9 µM
3 | CCc1ccc2cc(C(C)C(=O)O)ccc2c1 (racemic) | 1.9 | 0.12 | –
4 | CCC(C(=O)NS(C)(=O)=O)c1ccc2cc(OC)ccc2c1 (racemic) | 34 | 6 | –
5 | CC[C@H](C(=O)O)c1ccc2cc(OC)ccc2c1 | 1.72 | 0.12 | IC50 [2]: Not Active; IC50 [5]: 1.93 µM
6 | CSc1ccc2cc([C@H](C)C(=O)O)ccc2c1 | 1.35 | 0.07 | –
7 | CC[C@@H](C(=O)O)c1ccc2cc(OC)ccc2c1 | – | – | IC50 [2]: Not Active; Activity [6]: inactive
8 | CSc1ccc2cc(C(C)C(=O)O)ccc2c1 (racemic) | 1.5 | 0.06 | –
9 | CCOc1ccc2cc(C(C)C(=O)O)ccc2c1 (racemic) | 2.4 | 0.1 | –
10 | CCC(C(=O)O)c1ccc2cc(OC)ccc2c1 (racemic) | 7.6 | 0.12 | inhibition [7]: inactive
